Test results from paper PMC8895471 (Oncology Letters, 2022).

How the values were obtained:
Assay type in all cases: cell-based, human
AsPC-1 cells [1] = assay: Cytotoxicity / viability, XTT assay; conditions: AsPC-1, 10, 15 or 20 µM gemcitabine, 48 h
AsPC-1 cells [2] = assay: Apoptosis assay using Annexin V/PI double staining; conditions: AsPC-1, 2 µM PNA, 48 h; untreated control 7%; mean of n=3
Procedure, shortened: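 AsPC-1 cells (5×10^5) were seeded in six-well plates and transfected the next day with PNAs using lipofectamine, then incubated for 48 h. Adherent and floating cells were harvested by trypsinization, washed, and resuspended in ice-cold binding buffer with FITC-Annexin V and PI. Cells were stained 15 min at room temperature in the dark and analysed by flow cytometry. Data are mean ± standard error, n=3.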

[3] = test system: mutant KRAS gene expression (mRNA) in AsPC-1 cells; assay: KRAS expression profile by quantitative real-time PCR; conditions: AsPC-1, 2 µM or 4 µM PNAs, 48 h, normalised to GAPDH, n=3
[4] = test system: RAS protein in AsPC-1 cells; assay: Western blot analysis of RAS protein; conditions: AsPC-1, PNA-treated 48 h, band intensity of three blots
Procedure, shortened: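 AsPC-1 cells were treated with PNAs for 48 h, then lysed 20 min on ice in RIPA buffer with protease inhibitor and cleared at 13,000 rpm, 10 min, 4 °C. 20 µg protein per lane was resolved by SDS-PAGE and transferred by semi-dry blotting. Blots were blocked 1 h in 5% milk/TBST, probed overnight with anti-Ras antibody, then with peroxidase-conjugated secondary 1 h at room temperature. GAPDH served as reference.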

For `Nc1ccn([C@@H]2O[C@H](CO)[C@@H](O)C2(F)F)c(=O)n1` [Gemcitabine], the “cell viability (XTT)” value (AsPC-1 cells [1]) was “total death with no dose response”.
In the case of CTACGCCATCAGCTCCA-KKK [PNA1], the “apoptosis (percentage of apoptotic cells)” value (AsPC-1 cells [2]) is reported as 18%, the “effect on mutant KRAS gene expression (mRNA, RT-qPCR)” value (from here on “effect on mutant KRAS gene expression”) [3] is reported as “weaker effect of PNA1 at 4 µm compared to PNA1 at 1 µM” and the “RAS protein levels (western blot)” value [4] is reported as “decrease in total RAS protein levels”.
In the case of CTDCGCCDTCDGCTCCD-KKK [PNA3], the “apoptosis (percentage of apoptotic cells)” value (AsPC-1 cells [2]) is reported as 20% and the “effect on mutant KRAS gene expression” value [3] is reported as “dose-dependent and have a significant effect”.
For CTDCpGCCDTCpDGCTCCpD [PNA14], the “apoptosis (percentage of apoptotic cells)” value (AsPC-1 cells [2]) was 20% and the “effect on mutant KRAS gene expression” value [3] was “dose-dependent and have a significant effect”.
